Results reported in ChEMBL document CHEMBL1125497, “Synthesis and anticonvulsant activity of enaminones” (J Med Chem, 1992).

Key:
[1] = Antiepileptic activity in male CF1 mice 4 hr after administration measured in subcutaneous pentylenetetrazole (scMet) test at a dose of 100 mg/kg; activity value is 0/1; format: functional, Mus musculus
[2] = Protective index was measured as TD50/MES ED50 in mice on po administration; format: ADME, organism-based; conditions: mouse, in vivo, read-out: PI
Procedure, shortened: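 Male CF1 mice (ca. 24–34 g) dosed orally with 0.5% methylcellulose suspension. MES ED50 (protection of 50% from tonic hind limb extension) and rotorod TD50, each determined at time of peak effect by Litchfield and Wilcoxon. PI = TD50/MES ED50.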

[3] = Antiepileptic activity in male CF1 mice 4 hr after administration measured in maximum electroshock seizure(MES) test at a dose of 300 mg/kg; format: functional, Mus musculus
[4] = Time of peak anticonvulsant effect in CF1 MICE after ip administration.; format: functional, Mus musculus
Procedure, shortened: (§1)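 Male CF1 mice (ca. 24–34 g), compound in 0.5% methylcellulose suspension given ip or po; time (h) at which MES protection (against tonic hind limb extension) peaked was recorded and used for ED50 determination.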

[5] = Antiepileptic activity in male CF1 mice 0.5 hr after oral administration measured in maximum electroshock seizure(MES) test at a dose of 50 mg/kg (no. of animals treated /protected); activity value is 4/4; format: functional, Mus musculus
[6] = Time of peak neurotoxic effect in CF1 MICE after ip administration.; format: ADME, organism-based; conditions: mouse, in vivo
Procedure, shortened: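 Male CF1 mice (ca. 24–34 g), compound ip in 0.5% methylcellulose suspension; neurological deficit assessed by rotorod test, time (h) of peak neurotoxic effect recorded for TD50 determination.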

[7] = Dose protecting 50% of the mice from tonic hind limb extension at the time of peak convulsant effect after po administration.; format: functional; conditions: Mus musculus, Hindlimb
Procedure, shortened: (§2)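 Phase II quantification in CF1 male mice (ca. 24–34 g), dosing ip or po in 0.5% methylcellulose suspension. ED50 is protection from tonic hind limb extension in MES. TD50 is rotorod neurotoxicity. Both were read at time of peak effect and derived by Litchfield–Wilcoxon with 95% confidence limits.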

[8] = Antiepileptic activity in male CF1 mice 4 hr after oral administration measured in maximum electroshock seizure(MES) test at a dose of 50 mg/kg (no. of animals treated /protected); activity value is 2/4; format: functional, Mus musculus
[9] = Dose elevating electroshock induced seizure by 20% in CF1 mice after ip administration.; format: functional, Mus musculus
Procedure, shortened: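 In CF1 male mice (ca. 24–34 g), compound was given ip in 0.5% methylcellulose. The current giving hind limb extension in 50% of mice was found by the up-and-down method, with 15–25 mice per group and a vehicle control group run with each experimental group. At least three doses were tested. The dose raising threshold current by 20% was taken from a plot of dose against % threshold increase.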

Rattus norvegicus [10] = assay: Average seizure score for the rat cornea 0.5 hr after peroral administration of 60 mg/kg of compound; format: functional; conditions: route oral
Procedure, shortened: (§3)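 Sprague-Dawley rats (85–95 g initial) were kindled with 4 s, 8 mA corneal stimulations (butacaine anesthesia) to 10 consecutive stage 5 seizures. After a vehicle shock and a 2-day shock-free period, test drug was given ip or po and a single shock applied at time of peak effect. Seizures were scored on a modified Racine 0–5 scale. ED50 is the dose reducing severity by 50% (Litchfield–Wilcoxon).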

[11] = Antiepileptic activity in male CF1 mice 1 hr after oral administration measured in maximum electroshock seizure(MES) test at a dose of 50 mg/kg; activity value is 3/4; format: functional, Mus musculus
[12] = Antiepileptic activity in male CF1 mice 30 min after administration measured in neurological toxicity (Tox) test at a dose of 100 mg/kg (no. of animals treated /protected); activity value is 0/8; format: functional, Mus musculus
[13] = Dose showing neurotoxicity in 50% of the at the time of peak neurotoxic effect in CF1 MICE after po administration.; format: toxicity, organism-based; conditions: CF1, mouse, in vivo; procedure, shortened: as §2
[14] = Time of peak anticonvulsant effect in CF1 MICE after po administration.; format: functional, Mus musculus; procedure, shortened: as §1
[15] = Protective index was measured as TD50/MES ED50 in mice on ip administration; format: ADME, organism-based; conditions: mouse, in vivo, read-out: PI
Procedure, shortened: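 Male CF1 mice (ca. 24–34 g), compound given ip as 0.5% methylcellulose suspension. MES ED50 = dose protecting 50% from tonic hind limb extension; TD50 = median neurotoxic dose by rotorod; both at time of peak effect, with confidence limits by Litchfield and Wilcoxon. PI = TD50/MES ED50.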

[16] = Dose protecting 50% of the mice from tonic hind limb extension at the time of […] after ip administration.; format: functional; conditions: Mus musculus, Hindlimb; procedure, shortened: as §2
Rattus norvegicus [17] = assay: Average seizure score for the rat cornea 0.5 hr after peroral administration of 75 mg/kg of compound; format: functional; conditions: route oral; procedure, shortened: as §3
[18] = Antiepileptic activity in male CF1 mice 30 min after administration measured in neurological toxicity (Tox) test at a dose of 300 mg/kg (no. of animals treated /protected); activity value is 4/4; format: functional, Mus musculus
[19] = Antiepileptic activity in male CF1 mice 1.00 hours after oral administration measured in neurological toxicity (Tox) test at a dose of 6 mg/kg (no. of animals treated /protected); activity value is 0/4; format: functional, Mus musculus
[20] = Antiepileptic activity in male CF1 mice 4 hr after administration measured in maximum electroshock seizure(MES) test at a dose of 300 mg/kg (no. of animals treated /protected); activity value is 1/1; format: functional, Mus musculus
[21] = Antiepileptic activity in male CF1 mice 2 hr after oral administration measured in neurological toxicity (Tox) test at a dose of 10 mg/kg (no. of animals treated /protected); activity value is 0/4; format: functional, Mus musculus
[22] = Antiepileptic activity in male CF1 mice 2.00 hours after oral administration measured in neurological toxicity (Tox) test at a dose of 6 mg/kg (no. of animals treated /protected); activity value is 0/4; format: functional, Mus musculus
[23] = Antiepileptic activity in male CF1 mice 1 hr after oral administration measured in neurological toxicity (Tox) test at a dose of 10 mg/kg (no. of animals treated /protected); activity value is 0/4; format: functional, Mus musculus
[24] = Antiepileptic activity in male CF1 mice 30 min after administration measured in maximum electroshock seizure(MES) test at a dose of 100 mg/kg (no. of animals treated /protected); activity value is 3/3; format: functional, Mus musculus
[25] = Dose producing neurotoxic effects in 50% of the CF1 mice after intraperitoneal administration.; format: functional; conditions: Mus musculus, ip; read-out: ED50 (the source's name); procedure, shortened: as §2
Rattus norvegicus [26] = assay: Average seizure score for the rat cornea 0.5 hr after peroral administration of 40 mg/kg of compound; format: functional; conditions: route oral; procedure, shortened: as §3
[27] = Antiepileptic activity in male CF1 mice 4 hr after administration measured in subcutaneous pentylenetetrazole (scMet) test at a dose of 100 mg/kg (no. of animals treated /protected); activity value is 0/1; format: functional, Mus musculus
[28] = Antiepileptic activity in male CF1 mice 30 min after administration measured in neurological toxicity (Tox) test at a dose of 100 mg/kg (no. of animals treated /protected); activity value is 1/8; format: functional, Mus musculus

Q: With `COC(=O)C1C(=O)C=C(NCc2ccccc2)CC1C` (stereo not drawn) as the compound, how does the Activity [1] read?
A: 0

Q: And the selectivity ratio [2]?
A: > 3.1

Q: And the Activity [3]?
A: 0.1

Q: What about the TPE [4] of the same compound?
A: 0.5 h

Q: And the Activity [5]?
A: 4

Q: What about the TPE [6] of the same compound?
A: 0.25 h

Q: And the ED50 [7]?
A: 162 mg/kg

Q: And the Activity [8]?
A: 2

Q: And the Dose [9]?
A: 13 mg/kg

Q: What about the Average seizure score (Rattus norvegicus [10]) of the same compound?
A: 3

Q: What about the Activity [11] of the same compound?
A: 3

Q: And the Activity [12]?
A: 0

Q: What about the TD50 [13] of the same compound?
A: > 500 mg/kg

Q: And the TPE [14]?
A: 0.5 h

Q: And the selectivity ratio [15]?
A: > 11.9

Q: And the ED50 [16]?
A: 42 mg/kg

Q: And the Average seizure score (Rattus norvegicus [17])?
A: 2.6

Q: With `COC(=O)C1C(=O)C=C(Nc2ccc(Cl)cc2)CC1C` (stereo not drawn) as the compound, how does the Activity [18] read?
A: 4

Q: What about the Activity [19] of the same compound?
A: 0

Q: And the Activity [20]?
A: 1

Q: And the Activity [21]?
A: 0

Q: What about the Activity [22] of the same compound?
A: 0

Q: What about the Activity [23] of the same compound?
A: 0

Q: What about the Activity [24] of the same compound?
A: 3

Q: And the TD50 [25]?
A: 255 mg/kg

Q: What about the Average seizure score (Rattus norvegicus [26]) of the same compound?
A: 2.6

Q: And the Activity [27]?
A: 0

Q: And the Activity [28]?
A: 1
